Results as given in PMC11865470 (Communications Biology, 2025).
“Also recorded” adds a separate entry of the source.

Tests used:
Format in all cases: cell-based
Kir4.1 = molecular target: T1, Kir4.1 (Homo sapiens, UniProt P78508); test: whole-cell patch-clamp, off-target channel, 10 μM compound; conditions: vs 0.1% DMSO
T1 sequence (P78508 1-379): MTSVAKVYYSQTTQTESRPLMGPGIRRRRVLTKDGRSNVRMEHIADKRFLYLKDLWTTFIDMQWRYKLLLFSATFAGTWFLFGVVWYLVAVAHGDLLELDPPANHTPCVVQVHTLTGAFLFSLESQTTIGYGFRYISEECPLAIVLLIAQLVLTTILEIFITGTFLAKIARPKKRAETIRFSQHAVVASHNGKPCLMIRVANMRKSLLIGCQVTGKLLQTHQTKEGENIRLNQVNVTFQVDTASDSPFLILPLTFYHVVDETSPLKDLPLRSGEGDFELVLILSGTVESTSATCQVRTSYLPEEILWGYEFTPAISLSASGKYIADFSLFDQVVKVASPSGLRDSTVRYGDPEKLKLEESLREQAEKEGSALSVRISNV
How it was run: (§1)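 Kir channels in transfected HEK293T cells, whole-cell. Pipette (mM): 135 KCl, 2 MgCl2, 10 HEPES, 1 EGTA, 4 Na2-ATP, pH 7.3. Bath (mM): 135 NaCl, 5 KCl, 1.5 CaCl2, 1 MgCl2, 10 HEPES, 10 glucose, pH 7.4. 0.1% DMSO bath applied before 10 μM test compound. Inhibition ratios compared by unpaired t-test, n = 5.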

KV1.3 = KV1.3 (Homo sapiens, UniProt P22001); test: whole-cell patch-clamp, off-target channel, 10 μM compound
Chain of KV1.3 (P22001 whole entry): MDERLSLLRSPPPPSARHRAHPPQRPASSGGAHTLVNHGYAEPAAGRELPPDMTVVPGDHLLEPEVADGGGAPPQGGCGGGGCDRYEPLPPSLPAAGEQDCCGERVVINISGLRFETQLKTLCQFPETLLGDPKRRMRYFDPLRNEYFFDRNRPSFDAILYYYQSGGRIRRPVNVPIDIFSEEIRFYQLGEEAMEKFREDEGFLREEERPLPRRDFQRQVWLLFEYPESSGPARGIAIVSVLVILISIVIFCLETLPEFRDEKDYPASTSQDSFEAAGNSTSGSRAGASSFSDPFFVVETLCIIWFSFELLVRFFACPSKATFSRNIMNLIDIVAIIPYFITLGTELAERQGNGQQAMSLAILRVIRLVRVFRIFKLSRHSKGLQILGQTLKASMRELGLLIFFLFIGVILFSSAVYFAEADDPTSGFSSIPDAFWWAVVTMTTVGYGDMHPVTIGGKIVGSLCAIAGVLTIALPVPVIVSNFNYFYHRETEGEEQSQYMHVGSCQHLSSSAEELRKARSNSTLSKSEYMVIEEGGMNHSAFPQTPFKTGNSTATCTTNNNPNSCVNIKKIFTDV
How it was run: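 KV channels in transiently transfected HEK293T cells, whole-cell. Pipette (mM): 140 KCl, 2.5 MgCl2, 11 EGTA, 10 HEPES, pH 7.4. Bath (mM): 145 NaCl, 2.8 KCl, 2 CaCl2, 1 MgCl2, 10 glucose, 10 HEPES, pH 7.4. 0.1% DMSO bath applied, then 10 μM test compound. DMSO vs compound inhibition ratio compared by unpaired t-test, n = 5.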

mouse Otop3 (mOtop3) = molecular target: T2, mouse Otop3 (mOtop3) (Mus musculus, UniProt Q80UF9); test: whole-cell patch-clamp, pH 5.5-evoked currents; conditions: 10 μM
T2 sequence (Q80UF9 1-577): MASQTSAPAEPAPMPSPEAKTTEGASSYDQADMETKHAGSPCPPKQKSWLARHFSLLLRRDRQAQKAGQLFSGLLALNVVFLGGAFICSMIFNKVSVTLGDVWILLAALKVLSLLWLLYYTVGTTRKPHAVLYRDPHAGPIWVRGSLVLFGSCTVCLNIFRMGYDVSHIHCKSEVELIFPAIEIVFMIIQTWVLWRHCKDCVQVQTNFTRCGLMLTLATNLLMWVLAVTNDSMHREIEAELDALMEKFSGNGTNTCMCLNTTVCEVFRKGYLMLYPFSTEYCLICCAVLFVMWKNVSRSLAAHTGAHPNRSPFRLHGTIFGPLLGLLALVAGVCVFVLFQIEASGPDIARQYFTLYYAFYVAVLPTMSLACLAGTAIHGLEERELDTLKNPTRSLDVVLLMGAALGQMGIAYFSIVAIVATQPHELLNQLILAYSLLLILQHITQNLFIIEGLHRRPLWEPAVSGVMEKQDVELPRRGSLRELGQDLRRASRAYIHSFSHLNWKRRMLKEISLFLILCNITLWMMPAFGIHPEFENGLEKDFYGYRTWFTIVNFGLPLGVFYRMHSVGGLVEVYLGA
How it was run: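 Channel plasmid (2.5 μg) was co-transfected with EGFP plasmid (0.5 μg) using Lipofectamine 2000 into PAC-knockout HEK293T cells. Whole-cell recording 16–24 h after seeding, with Cs-aspartate pipette solution (pH 7.3). Currents evoked by pH 5.5 bath (160 mM NMDG-Cl, 2 mM CaCl2, 10 mM MES); test compound 10 μM.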

[1] = molecular target: T3, mouse Otop1 (mOtop1) channels (Mus musculus, UniProt Q80VM9); test: whole-cell patch-clamp, "on-current" analysis of acid/alkali-evoked currents
T3 sequence (Q80VM9 1-600): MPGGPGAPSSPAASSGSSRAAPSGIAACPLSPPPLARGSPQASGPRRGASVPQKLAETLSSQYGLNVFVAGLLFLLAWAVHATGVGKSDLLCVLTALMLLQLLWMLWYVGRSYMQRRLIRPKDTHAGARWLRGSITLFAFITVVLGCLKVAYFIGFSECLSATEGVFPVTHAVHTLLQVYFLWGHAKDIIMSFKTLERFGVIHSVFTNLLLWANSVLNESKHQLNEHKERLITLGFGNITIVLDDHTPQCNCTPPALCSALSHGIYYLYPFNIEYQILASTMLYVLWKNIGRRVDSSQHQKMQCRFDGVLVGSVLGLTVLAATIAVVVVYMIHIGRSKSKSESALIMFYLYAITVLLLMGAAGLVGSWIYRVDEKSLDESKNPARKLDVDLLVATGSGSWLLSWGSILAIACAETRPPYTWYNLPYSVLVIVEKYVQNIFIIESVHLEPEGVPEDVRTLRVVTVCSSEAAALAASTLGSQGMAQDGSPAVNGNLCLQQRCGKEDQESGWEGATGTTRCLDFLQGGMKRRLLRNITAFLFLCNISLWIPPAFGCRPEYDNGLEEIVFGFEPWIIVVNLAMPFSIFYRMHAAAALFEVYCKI

Kir1.1 = molecular target: T4, Kir1.1 (Homo sapiens, UniProt P48048); test: whole-cell patch-clamp, off-target channel, 10 μM compound; conditions: vs 0.1% DMSO
T4 sequence (P48048 1-391): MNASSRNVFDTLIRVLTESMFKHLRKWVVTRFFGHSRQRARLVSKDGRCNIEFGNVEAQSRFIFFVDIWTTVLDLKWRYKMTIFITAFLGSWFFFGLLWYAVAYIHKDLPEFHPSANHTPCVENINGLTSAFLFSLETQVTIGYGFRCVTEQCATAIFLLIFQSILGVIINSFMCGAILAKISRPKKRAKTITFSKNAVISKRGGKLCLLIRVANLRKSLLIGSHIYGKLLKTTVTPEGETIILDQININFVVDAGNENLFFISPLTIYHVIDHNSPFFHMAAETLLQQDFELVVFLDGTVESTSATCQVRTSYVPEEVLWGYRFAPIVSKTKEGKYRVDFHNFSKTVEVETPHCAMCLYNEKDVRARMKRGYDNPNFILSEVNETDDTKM
How it was run: as §1

[2] = EC50s, enhancing acid-evoked Otop1 currents, summary statement
[3] = apparent EC50, potentiation of mOtop1 currents, pH 5.5, on-current analysis, n = 5

SMILES	sensitivity of channel to compound (Kir4.1)	inhibition ratio (KV1.3) [%]	effect on pH 5.5-evoked mOtop3 currents (mouse Otop3 (mOtop3))	direct activation of the Otop1 channel [1]	effect on pH 3.5-activated mOtop1 currents ([1]; 10 μM)	effect on pH 5.5-activated mOtop1 currents ([1]; 10 μM, pH 5.5)	EC50 [1, 2] [µM]	EC50 [1, 3] [µM]	sensitivity of channel to compound (Kir1.1)	effect on mOtop1 activity at alkaline or neutral pH ([1]; 10 μM, alkaline and neutral pH)	effect on pH 4.5-6.0 acid-activated mOtop1 currents ([1]; 10 μM, compared to the pH 3.5 group, Fig 1E)	EC50 ([1]; EC50, potentiation of mOtop1 currents, pH 6.0, on-current analysis, n = 5) [µM]	sensitivity of channel to compound (KV1.3; vs 0.1% DMSO)
CC(C)c1noc2ncc(C(=O)c3ccccc3O)cc12 [HIMOP, (2-hydroxyphenyl)-(3-propan-2-yl-5-isoxazolo[5,4-b]pyridinyl)methanone]	completely resistant	10.8	did not affect	without directly activating	did not potentiate	robust potentiation effects; also recorded: markedly potentiated; also recorded: potent potentiation effects	~10	16.8 ± 6.5	completely resistant				
Cc1ccc(C(=O)Nc2ccc3ccccc3c2)o1 [MFaN, 5-methyl-N-2-naphthyl-2-furamide]	completely resistant	15.9	did not affect	without directly activating	no detectable effect	robust potentiation effects; also recorded: potent potentiation effects	~10	10.3 ± 2.6	completely resistant	did not affect	potently potentiated	8.9 ± 4.7	
Cc1cc(NC(=O)c2ccc(Br)o2)ccc1NC(=O)c1ccco1 [B2FAMP, 5-Bromo-N-[4-(2-furoylamino)-3-methylphenyl]-2-furamide]	completely resistant		did not affect	without directly activating	did not potentiate	robust potentiation effects; also recorded: markedly potentiated; also recorded: potent potentiation effects	~10	12.2 ± 3.4	completely resistant				completely resistant
